# What was measured:
# Format in all cases: functional
# [1] = Antimicrobial activity against Psychrobacter ikaite isolate C20 harboring sul1 to sul3 genes by agar dilution method
# In short: (§1)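 Isolates were recovered from manured clay soil or pig slurry on Iso-Sensitest agar at 28°C. sul genes were detected by PCR, and identity was assigned by ~800 bp 16S rRNA sequencing. MICs and resistance breakpoints were found by agar dilution on Iso-Sensitest agar, with each inoculum (100 μl) adjusted to OD600 0.4.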
# [2] = tested on: Providencia stuartii; assay: Antimicrobial activity against Providencia stuartii isolate C167 harboring sul1 to sul3 genes by agar dilution method
# In short: (§2)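 Agar dilution on Iso-Sensitest agar for MICs and resistance breakpoints. Each isolate's inoculum (100 μl) was adjusted to OD600 0.4. Isolates came from soil cores of a field given pig slurry, or from the pig slurry itself. They were picked from nonselective or antibiotic plates incubated aerobically at 28°C, purified by restreaking, checked for sul genes by PCR and identified by 16S rRNA sequencing.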
# [3] = tested on: Acinetobacter lwoffii; assay: Antimicrobial activity against Acinetobacter lwoffii isolate C37 harboring sul1 to sul3 genes by agar dilution method; in short: as §2
# [4] = tested on: Aerococcus viridans; assay: Antimicrobial activity against Aerococcus viridans isolate PGS22 harboring sul1 to sul3 genes by agar dilution method; in short: as §2
# [5] = Antimicrobial activity against Acinetobacter sp. N2 isolate C439 harboring sul1 to sul3 genes by agar dilution method; in short: as §2
# [6] = tested on: Psychrobacter frigidicola; assay: Antimicrobial activity against Psychrobacter frigidicola isolate C712 harboring sul1 to sul3 genes by agar dilution method; in short: as §2
# [7] = Antimicrobial activity against Psychrobacter ikaite isolate C410 harboring sul1 to sul3 genes by agar dilution method; in short: as §1
# [8] = tested on: Acinetobacter baumannii; assay: Antimicrobial activity against Acinetobacter baumannii isolate C442 harboring sul1 to sul3 genes by agar dilution method; in short: as §2
# [9] = tested on: Acinetobacter lwoffii; assay: Antimicrobial activity against Acinetobacter lwoffii isolate PGS47 harboring sul1 to sul3 genes by agar dilution method; in short: as §2
# [10] = tested on: Acinetobacter lwoffii; assay: Antimicrobial activity against Acinetobacter lwoffii isolate C15 harboring sul1 to sul3 genes by agar dilution method; in short: as §2
# [11] = tested on: Pseudomonas fluorescens; assay: Antimicrobial activity against Pseudomonas fluorescens isolate C131 harboring sul1 to sul3 genes by agar dilution method; in short: as §2
# [12] = tested on: Acinetobacter lwoffii; assay: Antimicrobial activity against Acinetobacter lwoffii isolate C2 harboring sul1 to sul3 genes by agar dilution method; in short: as §2
# [13] = tested on: Acinetobacter calcoaceticus; assay: Antimicrobial activity against Acinetobacter calcoaceticus isolate C35 harboring sul1 to sul3 genes by agar dilution method; in short: as §2
# [14] = tested on: Enterococcus sulfureus; assay: Antimicrobial activity against Enterococcus sulfureus isolate PGS61 harboring sul1 to sul3 genes by agar dilution method; in short: as §2
# [15] = tested on: Acinetobacter lwoffii; assay: Antimicrobial activity against Acinetobacter lwoffii isolate C3 harboring sul1 to sul3 genes by agar dilution method; in short: as §2
# [16] = tested on: Aerococcus viridans; assay: Antimicrobial activity against Aerococcus viridans isolate PGS21 harboring sul1 to sul3 genes by agar dilution method; in short: as §2
# [17] = tested on: Enterococcus hirae; assay: Antimicrobial activity against Enterococcus hirae isolate PGS48 harboring sul1 to sul3 genes by agar dilution method; in short: as §2
# [18] = Antimicrobial activity against Acinetobacter sp. An9 isolate PGS49 harboring sul1 to sul3 genes by agar dilution method; in short: as §2
# [19] = tested on: Acinetobacter lwoffii; assay: Antimicrobial activity against Acinetobacter lwoffii isolate C141 harboring sul1 to sul3 genes by agar dilution method; in short: as §2
# [20] = tested on: Pseudomonas borealis; assay: Antimicrobial activity against Pseudomonas borealis isolate C5 harboring sul1 to sul3 genes by agar dilution method; in short: as §2
# [21] = Antimicrobial activity against Psychrobacter ikaite isolate C713 harboring sul1 to sul3 genes by agar dilution method; in short: as §1
# [22] = tested on: Pseudomonas lini; assay: Antimicrobial activity against Pseudomonas lini isolate C701 harboring sul1 to sul3 genes by agar dilution method; in short: as §2
# [23] = tested on: Bacillus psychrodurans; assay: Antimicrobial activity against Bacillus psychrodurans isolate C328 harboring sul1 to sul3 genes by agar dilution method; details: Psychrobacillus psychrodurans; in short: as §2
# [24] = Antimicrobial activity against Psychrobacter sp. DY9-2 isolate C711 harboring sul1 to sul3 genes by agar dilution method; in short: as §1
# [25] = tested on: Acinetobacter rhizosphaerae; assay: Antimicrobial activity against Acinetobacter rhizosphaerae isolate C44 harboring sul1 to sul3 genes by agar dilution method; in short: as §2
# [26] = tested on: Lysinibacillus sphaericus; assay: Antimicrobial activity against Bacillus sphaericus isolate C237 harboring sul1 to sul3 genes by agar dilution method; in short: as §2
# [27] = tested on: Acinetobacter calcoaceticus; assay: Antimicrobial activity against Acinetobacter calcoaceticus isolate C36 harboring sul1 to sul3 genes by agar dilution method; in short: as §2
# [28] = tested on: Stenotrophomonas maltophilia; assay: Antimicrobial activity against Stenotrophomonas maltophilia isolate C422 harboring sul1 to sul3 genes by agar dilution method; in short: as §1
# [29] = tested on: Pseudomonas putida; assay: Antimicrobial activity against Pseudomonas putida isolate C231 harboring sul1 to sul3 genes by agar dilution method; in short: as §2
# [30] = tested on: Shigella flexneri; assay: Antimicrobial activity against Shigella flexneri isolate C506 harboring sul1 to sul3 genes by agar dilution method; in short: as §1
# [31] = tested on: Arthrobacter arilaitensis; assay: Antimicrobial activity against Arthrobacter arilaitensis isolate C361 harboring sul1 to sul3 genes by agar dilution method; details: Glutamicibacter arilaitensis; in short: as §2
compound,measurement,setting,value
Nc1ccc(S(=O)(=O)Nc2ccc(Cl)nn2)cc1 [SULFACHLORPYRIDAZINE],MIC,[1],5 µg/mL
same,MIC,[2],6 µg/mL
same,MIC,[3],8 µg/mL
same,MIC,[4],8 µg/mL
same,MIC,[5],16 µg/mL
same,MIC,[6],8 µg/mL
same,MIC,[7],16 µg/mL
same,MIC,[8],8 µg/mL
same,MIC,[9],16 µg/mL
same,MIC,[10],5 µg/mL
same,MIC,[11],32 µg/mL
same,MIC,[12],5 µg/mL
same,MIC,[13],8 µg/mL
same,MIC,[14],4 µg/mL
same,MIC,[15],1 µg/mL
same,MIC,[16],32 µg/mL
same,MIC,[17],4 µg/mL
same,MIC,[18],16 µg/mL
same,MIC,[19],6 µg/mL
same,MIC,[20],32 µg/mL
same,MIC,[21],8 µg/mL
same,MIC,[22],1 µg/mL
same,MIC,[23],8 µg/mL
same,MIC,[24],8 µg/mL
same,MIC,[25],5 µg/mL
same,MIC,[26],1 µg/mL
same,MIC,[27],8 µg/mL
same,MIC,[28],1 µg/mL
same,MIC,[29],8 µg/mL
same,MIC,[30],8 µg/mL
same,MIC,[31],5 µg/mL

# Reference: ChEMBL document CHEMBL1629633, “Prevalence of sulfonamide resistance genes in bacterial isolates from manured agricultural soils and pig slurry in the United Kingdom” (2009)
